Paper PMC7668563 (International journal of molecular biology (Edmond, Okla.), 2020)
Read-outs that look alike come from different tables or passages of the source.

Legend:
[1] = target: T1, apo-human transferrin (apo-hTf) (Homo sapiens, UniProt P02787); test: UV-Vis absorbance titration of apo-hTf; type: binding; conditions: for Ka at 280 nm: absorbance at 280 nm; for Association constants, Ka, 280 nm: absorbance of apo-hTf at 280 nm, pH 7.4
[2] = target: T1, apo-human transferrin (apo-hTf); test: Fluorescence quenching of apo-hTf; type: binding; conditions: for biomolecular quenching rate constant kq: kq=Ksv/τ0; for Stern-Volmer quenching constant Ksv / number of binding sites n: pH 7.4; for quenching association constant Ka: pH 7.4, modified Stern-Volmer
Procedure, shortened: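 Intrinsic fluorescence of apo-hTf in Tris-HCl pH 7.4 was titrated with test compound (Tris-HCl/2% DMSO). Conditions: excitation 280 nm, emission 290–500 nm, slits 10/5 nm, 1.0 cm quartz cell, at 296, 303, 310 and 317 K, triplicate titrations. Intensities were corrected for inner filter effect using absorbances at excitation and emission wavelengths. Ksv came from Stern-Volmer plots of F0/F vs [Q]; kq = Ksv/τ0 (τ0 ~1.0×10−8); Ka and n came from the modified Stern-Volmer equation.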

[3] = target: T1, apo-human transferrin (apo-hTf); test: Thermodynamic parameters of apo-hTf complex formation; type: binding; conditions: for ∆H° / ∆S°: pH 7.4, from Ksv at 296-317 K
Procedure, shortened: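 Ksv values were obtained from apo-hTf fluorescence quenching at pH 7.4 at 296, 303, 310 and 317 K. ΔH°, ΔS° and ΔG° were derived from linear regression of ln(Ksv) vs 1/T (Van't Hoff equation).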

[4] = target: T1, apo-human transferrin (apo-hTf); test: Fluorescence resonance energy transfer; type: binding; conditions: for Förster critical energy transfer distance R0 / binding distance r (donor-acceptor): k^2=2/3, n=1.336, ØD=0.118; for efficiency of energy transfer E: room temperature, 1.0×10^−5 mol L^−1 each
Procedure, shortened: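 Emission spectrum of 1.0×10−5 mol L−1 apo-hTf and absorption spectrum of 1.0×10−5 mol L−1 test compound were recorded in 20 mM Tris-HCl pH 7.4 at room temperature, 260–450 nm, and their spectral overlap determined. E was calculated from apo-hTf fluorescence without and with equimolar test compound. R0 and donor–acceptor distance r came from Förster equations.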

[5] = target: T1, apo-human transferrin (apo-hTf); test: Far-UV circular dichroism titration of apo-hTf, secondary structure content
Procedure, shortened: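 Apo-hTf (4.0×10−7 mol L−1) in 2 mM Tris-HCl pH 7.4 was titrated with a 1.0×10−3 mol L−1 stock of test compound in Tris-HCl/2% DMSO, to final 0–2.4×10−6 mol L−1. Far-UV CD was recorded from 190–250 nm under nitrogen in a 1.0 cm cell: six scans at 100 nm/min. Baseline was buffer ± DMSO at room temperature. α-Helix was derived from MRE at 208 nm; β-sheet and random coil by the CD-RRG method.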

[6] = system: human breast adenocarcinoma cell line, MCF-7; conditions: cited from earlier work
[7] = system: human colorectal adenocarcinoma cell line, HT-29; conditions: cited from earlier work

T1 sequence (P02787 20-698): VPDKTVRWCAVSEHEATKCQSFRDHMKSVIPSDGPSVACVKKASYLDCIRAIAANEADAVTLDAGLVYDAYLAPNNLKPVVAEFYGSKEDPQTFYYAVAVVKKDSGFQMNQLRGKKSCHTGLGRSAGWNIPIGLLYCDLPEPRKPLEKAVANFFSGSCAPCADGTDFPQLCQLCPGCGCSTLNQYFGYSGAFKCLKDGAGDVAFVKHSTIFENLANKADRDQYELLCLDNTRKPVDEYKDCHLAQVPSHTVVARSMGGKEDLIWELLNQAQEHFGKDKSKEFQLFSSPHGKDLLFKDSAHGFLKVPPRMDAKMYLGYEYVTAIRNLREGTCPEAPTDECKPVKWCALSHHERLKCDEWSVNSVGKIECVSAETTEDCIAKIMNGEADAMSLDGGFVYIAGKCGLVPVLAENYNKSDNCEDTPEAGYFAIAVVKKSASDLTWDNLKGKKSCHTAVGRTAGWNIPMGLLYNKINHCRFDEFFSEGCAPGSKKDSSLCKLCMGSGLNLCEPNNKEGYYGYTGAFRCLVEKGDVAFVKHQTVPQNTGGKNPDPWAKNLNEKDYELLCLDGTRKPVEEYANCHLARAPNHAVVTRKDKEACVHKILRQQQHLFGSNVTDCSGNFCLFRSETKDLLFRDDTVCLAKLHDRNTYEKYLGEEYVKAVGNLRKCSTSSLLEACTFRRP

What does the source list for N.N.[Cl][Pt][Cl] [(NH3)2Pt(II)Cl2, cis-diamminedichloroplatinum (II), reference compound]?
Ka at 280 nm [1]: 740 M⁻¹; Association constants, Ka, 280 nm [1]: 0.74 10^3 M^−1; biomolecular quenching rate constant kq ([2]; 296 K): 1.35e+11 M⁻¹ s⁻¹; Stern-Volmer quenching constant Ksv ([2]; 296 K): 1350 M⁻¹; number of binding sites n ([2]; 296 K): 0.97; quenching association constant Ka ([2]; 296 K): 1100 M⁻¹; biomolecular quenching rate constant kq ([2]; 303 K): 1.1e+11 M⁻¹ s⁻¹; Stern-Volmer quenching constant Ksv ([2]; 303 K): 1100 M⁻¹; number of binding sites n ([2]; 303 K): 1.01; quenching association constant Ka ([2]; 303 K): 1200 M⁻¹; biomolecular quenching rate constant kq ([2]; 310 K): 9.8e+10 M⁻¹ s⁻¹; Stern-Volmer quenching constant Ksv ([2]; 310 K): 980 M⁻¹; number of binding sites n ([2]; 310 K): 1.04; quenching association constant Ka ([2]; 310 K): 1400 M⁻¹; biomolecular quenching rate constant kq ([2]; 317 K): 8.6e+10 M⁻¹ s⁻¹; Stern-Volmer quenching constant Ksv ([2]; 317 K): 860 M⁻¹; number of binding sites n ([2]; 317 K): 1.07; quenching association constant Ka ([2]; 317 K): 1600 M⁻¹; ∆G° ([3]; 296 K): -17.68 kJ/mol; ∆G° ([3]; 303 K): -17.71 kJ/mol; ∆G° ([3]; 310 K): -17.75 kJ/mol; ∆G° ([3]; 317 K): -17.79 kJ/mol; ∆H° [3]: -16.15 kJ/mol; ∆S° [3]: 5.17 J/mol K; Förster critical energy transfer distance R0 [4]: 7.4 nm; binding distance r (donor-acceptor) [4]: 10.35 nm; efficiency of energy transfer E [4]: 0.118; other secondary structure content of apo-hTf ([5]; compound concentration 0.4 (M)): 19.1%; random coil content of apo-hTf ([5]; compound concentration 0.4 (M)): 33.9%; α-helix content of apo-hTf ([5]; compound concentration 0.4 (M)): 28.9%; β-sheet content of apo-hTf ([5]; compound concentration 0.4 (M)): 18.1%; other secondary structure content of apo-hTf ([5]; compound concentration 0.8 (M)): 19.2%; random coil content of apo-hTf ([5]; compound concentration 0.8 (M)): 33.9%; α-helix content of apo-hTf ([5]; compound concentration 0.8 (M)): 28.7%; β-sheet content of apo-hTf ([5]; compound concentration 0.8 (M)): 18.2%; other secondary structure content of apo-hTf ([5]; compound concentration 1.2 (M)): 19.2%; random coil content of apo-hTf ([5]; compound concentration 1.2 (M)): 34%; α-helix content of apo-hTf ([5]; compound concentration 1.2 (M)): 28.5%; β-sheet content of apo-hTf ([5]; compound concentration 1.2 (M)): 18.3%; other secondary structure content of apo-hTf ([5]; compound concentration 1.6 (M)): 19.3%; random coil content of apo-hTf ([5]; compound concentration 1.6 (M)): 34%; α-helix content of apo-hTf ([5]; compound concentration 1.6 (M)): 28.3%; β-sheet content of apo-hTf ([5]; compound concentration 1.6 (M)): 18.4%; other secondary structure content of apo-hTf ([5]; compound concentration 2 (M)): 19.3%; random coil content of apo-hTf ([5]; compound concentration 2 (M)): 34.1%; α-helix content of apo-hTf ([5]; compound concentration 2 (M)): 28.1%; β-sheet content of apo-hTf ([5]; compound concentration 2 (M)): 18.5%; other secondary structure content of apo-hTf ([5]; compound concentration 2.4 (M)): 19.3%; random coil content of apo-hTf ([5]; compound concentration 2.4 (M)): 34.1%; α-helix content of apo-hTf ([5]; compound concentration 2.4 (M)): 28%; β-sheet content of apo-hTf ([5]; compound concentration 2.4 (M)): 18.6%; IC50 ([6]; read-out: IC50 (±SD), MCF-7, ref 83): 2 µM; IC50 ([6]; read-out: IC50 (±SD), MCF-7, ref 84): 4.6 µM; IC50 ([7]; read-out: IC50 (±SD), HT-29, ref 77): 66 µM; IC50 ([7]; read-out: IC50 (±SD), HT-29, ref 84): 23 µM; IC50 ([7]; read-out: IC50 (±SD), HT-29, ref 85): 76 µM

What does the source list for [Cl-].[Cl-].[Ti+4].c1cc[cH-]c1.c1cc[cH-]c1 [Cp2TiCl2, titanocene dichloride]?
Ka at 280 nm [1]: 2890 M⁻¹; Association constants, Ka, 280 nm [1]: 2.89 10^3 M^−1; biomolecular quenching rate constant kq ([2]; 296 K): 1.53e+11 M⁻¹ s⁻¹; Stern-Volmer quenching constant Ksv ([2]; 296 K): 1530 M⁻¹; number of binding sites n ([2]; 296 K): 1.11; quenching association constant Ka ([2]; 296 K): 4500 M⁻¹; biomolecular quenching rate constant kq ([2]; 303 K): 1.68e+11 M⁻¹ s⁻¹; Stern-Volmer quenching constant Ksv ([2]; 303 K): 1680 M⁻¹; number of binding sites n ([2]; 303 K): 1.09; quenching association constant Ka ([2]; 303 K): 4100 M⁻¹; biomolecular quenching rate constant kq ([2]; 310 K): 1.76e+11 M⁻¹ s⁻¹; Stern-Volmer quenching constant Ksv ([2]; 310 K): 1760 M⁻¹; number of binding sites n ([2]; 310 K): 1.07; quenching association constant Ka ([2]; 310 K): 3600 M⁻¹; biomolecular quenching rate constant kq ([2]; 317 K): 1.93e+11 M⁻¹ s⁻¹; Stern-Volmer quenching constant Ksv ([2]; 317 K): 1930 M⁻¹; number of binding sites n ([2]; 317 K): 1.05; quenching association constant Ka ([2]; 317 K): 3100 M⁻¹; ∆G° ([3]; 296 K): -18.06 kJ/mol; ∆G° ([3]; 303 K): -18.68 kJ/mol; ∆G° ([3]; 310 K): -19.30 kJ/mol; ∆G° ([3]; 317 K): -19.92 kJ/mol; ∆H° [3]: 8.13 kJ/mol; ∆S° [3]: 88.48 J/mol K; Förster critical energy transfer distance R0 [4]: 5.03 nm; binding distance r (donor-acceptor) [4]: 6.77 nm; efficiency of energy transfer E [4]: 0.144; other secondary structure content of apo-hTf ([5]; compound concentration 0.4 (M)): 18.9%; random coil content of apo-hTf ([5]; compound concentration 0.4 (M)): 33.8%; α-helix content of apo-hTf ([5]; compound concentration 0.4 (M)): 29.3%; β-sheet content of apo-hTf ([5]; compound concentration 0.4 (M)): 18%; other secondary structure content of apo-hTf ([5]; compound concentration 0.8 (M)): 18.9%; random coil content of apo-hTf ([5]; compound concentration 0.8 (M)): 33.8%; α-helix content of apo-hTf ([5]; compound concentration 0.8 (M)): 29.1%; β-sheet content of apo-hTf ([5]; compound concentration 0.8 (M)): 18.2%; other secondary structure content of apo-hTf ([5]; compound concentration 1.2 (M)): 18.8%; random coil content of apo-hTf ([5]; compound concentration 1.2 (M)): 33.9%; α-helix content of apo-hTf ([5]; compound concentration 1.2 (M)): 29%; β-sheet content of apo-hTf ([5]; compound concentration 1.2 (M)): 18.3%; other secondary structure content of apo-hTf ([5]; compound concentration 1.6 (M)): 18.9%; random coil content of apo-hTf ([5]; compound concentration 1.6 (M)): 33.9%; α-helix content of apo-hTf ([5]; compound concentration 1.6 (M)): 28.8%; β-sheet content of apo-hTf ([5]; compound concentration 1.6 (M)): 18.4%; other secondary structure content of apo-hTf ([5]; compound concentration 2 (M)): 18.9%; random coil content of apo-hTf ([5]; compound concentration 2 (M)): 34%; α-helix content of apo-hTf ([5]; compound concentration 2 (M)): 28.6%; β-sheet content of apo-hTf ([5]; compound concentration 2 (M)): 18.5%; other secondary structure content of apo-hTf ([5]; compound concentration 2.4 (M)): 19%; random coil content of apo-hTf ([5]; compound concentration 2.4 (M)): 34%; α-helix content of apo-hTf ([5]; compound concentration 2.4 (M)): 28.4%; β-sheet content of apo-hTf ([5]; compound concentration 2.4 (M)): 18.6%; IC50 ([6]; read-out: IC50 (±SD), MCF-7, ref 82): 570 µM; IC50 ([7]; read-out: IC50 (±SD), HT-29, ref 82): 413 µM
